Source: ChEMBL document CHEMBL3102843, “Synthesis and antifungal activity of substituted 2,4,6-pyrimidinetrione carbaldehyde hydrazones” (Bioorg Med Chem, 2014)
In brackets after ≈: the same amount, converted by molar mass. Activity calls are given as the source filed them. How the calls were made is not given here.

Assays:
Type in all cases: functional
Nakaseomyces glabratus [1] = experiment: Antifungal activity against Candida glabrata ATCC 48435 at 16 ug/ml after 48 to 72 hrs by broth microdilution method
Candida albicans [2] = experiment: Antifungal activity against Candida albicans ATCC 10231 at 62 ug/ml after 48 to 72 hrs by broth microdilution method
Nakaseomyces glabratus [3] = experiment: Antifungal activity against Candida glabrata ATCC 48435 after 48 to 72 hrs by broth microdilution method
Outline: (§1)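 Broth microdilution per NCCLS. Organisms were subcultured on Sabouraud agar. Inoculum was 5–7 colonies from YM agar in sterile water, adjusted to 0.5 McFarland at 530 nm (1–5×10⁶ cells/mL stock), held 30 min at RT, then diluted 1:50 in HEPES-buffered RPMI 1640. DMSO stocks were twofold-diluted, with final DMSO ≤1%. Plates ran 48–72 h at 35 °C, humid. MIC is the lowest concentration giving ≥80% growth reduction vs drug-free wells, scored visually. Fluconazole or amphotericin B ran as drug control.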

Candida albicans [4] = experiment: Antifungal activity against Candida albicans ATCC 10231 after 48 to 72 hrs by broth microdilution method; outline: as §1
Nakaseomyces glabratus [5] = experiment: Antifungal activity against Candida glabrata ATCC 48435 at 31 ug/ml after 48 to 72 hrs by broth microdilution method
Candida albicans [6] = experiment: Antifungal activity against Candida albicans ATCC 10231 at 16 ug/ml after 48 to 72 hrs by broth microdilution method

| SMILES | inhibition at 16 µg/mL (Nakaseomyces glabratus [1]) [%] | inhibition at 62 µg/mL (Candida albicans [2]) [%] | MIC80 (Nakaseomyces glabratus [3]) | MIC80 (Candida albicans [4]) | inhibition at 31 µg/mL (Nakaseomyces glabratus [5]) [%] | inhibition at 16 µg/mL (Candida albicans [6]) [%] |
| --- | --- | --- | --- | --- | --- | --- |
| O=C1NC(=O)C(/C=N/NC(=O)c2ccc([N+](=O)[O-])cc2)C(=O)N1 | < 50 | < 50 | 16 µg/mL (≈ 50.1 µM) | 62 µg/mL (≈ 194 µM) |  |  |
| CN/N=C(\C)C1C(=O)NC(=O)NC1=O |  |  | 31 µg/mL (≈ 156 µM) | inactive | < 50 |  |
| Cc1ccc(S(=O)(=O)N/N=C/C2C(=O)NC(=O)NC2=O)cc1 |  |  | inactive | 16 µg/mL (≈ 49.3 µM) |  | < 50 |
